The text below walks through data of ChEMBL document CHEMBL4513216, “Probing the Open Global Health Chemical Diversity Library for Multistage-Active Starting Points for Next-Generation Antimalarials” (ACS Infect Dis, 2020).

This data set can be described thus: Toxicity liver stage against HepG2, at 10uM. The class given is cell-based. Details: test concentration 10 uM, cell line HepG2-A16-CD81EGFP. As to conditions: human, HepG2-A16-CD81EGFP cells; read-out: INHIBITION
In outline:
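Uninfected HepG2-A16-CD81EGFP cells, 3 × 10^3 per well, 1536-well, plated on prespotted compound at 10 μM final, parasite-free screening media added to match infected plates; puromycin 10 μM positive, DMSO 0.5% negative; run in parallel with 48 h PbLuc assay at 37 °C, 5% CO2; viability by CellTiter-Glo luminescence, normalized to controls.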

The structures appear in SMILES notation.

As to `Cc1cc(C2CCC2)nc(N(C)Cc2cnccn2)n1`, the cytotoxicity at 10 µM is -1.86%. Turning to `COCCN1CCC2(CC1)C(=O)Nc1ccc(C(=O)NC(C)C)cc12`, the cytotoxicity at 10 µM worked out at 2.02%.

For the molecule `Cc1cc(CN(C)C(=O)C2CCCN(C(=O)c3ccc(Cl)cc3)C2)no1` (configuration not stated), the cytotoxicity at 10 µM was -15.6%. Take `CCc1nc(C2CCCN(C(=O)c3ccc(O)nc3)C2)no1` (configuration not stated): the cytotoxicity at 10 µM was -11.7%. For the molecule `CCOC(=O)c1sc(NC(=O)CCCC(=O)O)c(C#N)c1C`, the cytotoxicity at 10 µM is 11.6%.

With `CN1C(=O)c2cccc(NC(=O)c3cccc(S(C)(=O)=O)c3)c2C1=O`, the cytotoxicity at 10 µM is -7.75%. Take `Cc1nn(C)c(C)c1C(=O)NC(C)CC(=O)c1cccs1` (configuration not stated): the cytotoxicity at 10 µM was -5.08%. The same measure for `COC(=O)[C@H](C)NC(=O)c1nc(C2CC2)n(-c2ccccc2Cl)n1`: -1.76%; for `Nc1nc2c(c(N3CCCC3)n1)CCN(Cc1ccccn1)CC2`: -35.3%; for `O=C1CCCN1C1CCCN(CCOc2ccc(F)cc2)C1` (configuration not stated): 7.62%.

As to `CN(C)C(=O)CNC(CC(F)(F)F)c1ccc(F)cc1` (configuration not stated), the cytotoxicity at 10 µM was -3.08%.

Regarding `O=C(Nc1ccc(-c2csnn2)cc1)N1CCC(N2CCCC2)C1` (configuration not stated), the cytotoxicity at 10 µM is -8.79%.

`CCn1nnc2c1C(COC)CN(Cc1cccs1)C2` (configuration not stated): the cytotoxicity at 10 µM was -16.5%. `O=C(NCCNc1ncccn1)N1CCCC1c1ccncc1` (configuration not stated): the cytotoxicity at 10 µM was -4.65%. In the case of `Cc1nc(S(=O)(=O)CCn2cccn2)n(C2CCCC2)c1C`, the cytotoxicity at 10 µM was -0.829%.

`Cc1cccc(-c2nc(C)nn2CN2CCN(c3ncccn3)CC2)c1`: the cytotoxicity at 10 µM was -6.45%. `CC(C)N1CCc2[nH]nc(C(=O)N3CCOCC3)c2C1`: the cytotoxicity at 10 µM is -1.6%.

As to `O=C1CC(C2CCCCC2)c2c(n(C3CCCC3)[nH]c2=O)N1` (configuration not stated), the cytotoxicity at 10 µM was -5.01%. Turning to `Cc1ccc(C(=O)N2CCN(CCCSCC#N)CC2)o1`, the cytotoxicity at 10 µM was -11.1%.

As for `COCC(=O)N1CC[C@H]2O[C@@H](C)C[C@H]2C1`, the cytotoxicity at 10 µM is -66.1%. Regarding `Cc1nn(CCC(=O)N2CCCC(OCc3cccnc3)C2)c(C)c1C` (configuration not stated), the cytotoxicity at 10 µM is -5.47%.

In the case of `CCn1cc(CN2CCCN(C(=O)c3ccc(C#N)cc3)CC2)cn1`, the cytotoxicity at 10 µM was found to be 1.8%. Regarding `Cc1ccc(F)cc1NC(=O)C1CCCN1C(=O)C(C)C` (configuration not stated), the cytotoxicity at 10 µM was -4.93%. On to `O=C(CCc1ccccc1F)N1CCCC(OCc2cccnc2)C1` (configuration not stated), for which the cytotoxicity at 10 µM is -5.44%. As to `CS(=O)(=O)N1CCC(n2nnn(-c3ccccc3)c2=O)CC1`, the cytotoxicity at 10 µM amounted to 2.58%. `Cc1ccc(S(=O)(=O)NC(=O)c2cc(S(C)(=O)=O)ccc2C)s1`: the cytotoxicity at 10 µM was 14.1%. As to `O=C(CC1CCC1)N1CCCC(CO)(CC2CC2)C1` (configuration not stated), the cytotoxicity at 10 µM stood at 7.18%. For `CCCc1nnc(N2CCC(N3CCCC(O)C3)CC2)o1` (configuration not stated), the cytotoxicity at 10 µM was 13.6%.

Take `CSCCC(=O)N1CCC(c2nnc(CN(C)CCO)n2C)CC1`: the cytotoxicity at 10 µM stood at 0.583%. Regarding `COCCS(=O)(=O)N(Cc1cscn1)c1ccccc1`, the cytotoxicity at 10 µM is -3.3%.

For `CCC(=O)N1CCCN(C(=O)c2cc(C)cc(Br)c2O)CC1`, the cytotoxicity at 10 µM was determined as 7.12%.

On to `OC1(Cn2ccc3ncccc32)CCN(Cc2cccnc2)CC1`, for which the cytotoxicity at 10 µM turned out to be 5.72%. As for `CCSCCC(C)N(C)C(=O)c1cc(C)no1` (configuration not stated), the cytotoxicity at 10 µM was -9.99%. With `Cc1nc(C)n(CC2CCCN2Cc2cn3c(C)cccc3n2)n1` (configuration not stated), the cytotoxicity at 10 µM is 2.02%.

For `CN1CCC(c2nc3ccc(-c4ccccc4)cn3n2)CC1`, the cytotoxicity at 10 µM is -5.29%. As for `COCCCNC(=O)Nc1ccc(-n2cncn2)c(C(F)(F)F)c1`, the cytotoxicity at 10 µM was -6.98%. In the case of `CNc1nc(CNC(=O)Nc2cccc(F)c2)cs1`, the cytotoxicity at 10 µM was -5.45%. With `Cc1cc(C)n(CC2CN(CC(=O)NC3CCCC3)CCO2)n1` (configuration not stated), the cytotoxicity at 10 µM is -4.41%.

In the case of `Cc1nn(C)cc1C(=O)N1CCC(CSc2ccccc2)C1` (configuration not stated), the cytotoxicity at 10 µM is 2.84%.

Regarding `CCc1nc(C2CCCN(C(=O)c3cnn(CC)c3)C2)no1` (configuration not stated), the cytotoxicity at 10 µM stood at 4.16%. `CC1(C)Cc2nc(C(C)(C)C)ncc2C(NC(=O)CN)C1` (configuration not stated): the cytotoxicity at 10 µM was -6.55%. In the case of `COc1c(C)cnc(CN2CCOC(Cn3cncn3)C2)c1C` (configuration not stated), the cytotoxicity at 10 µM is -3.36%. For `CCC(=O)N1CCC(O)(c2ncc(OC)nc2OC)CC1`, the cytotoxicity at 10 µM came to 3.03%. The same measure for `COc1ncc(CN2CCOC(Cc3cccc4ccccc34)C2)cn1` (configuration not stated): -3.94%; for `Cc1occc1CNC(=O)C1CCCN1C(=O)C1CC1` (configuration not stated): 7.98%; for `COc1ccccc1CN1CC[C@H]2[C@@H](C1)[C@H](c1ccsc1)CN2C(C)=O`: -12.4%. For `Cc1cccc(COC[C@H]2CC[C@H]3[C@H](CCN3Cc3ccco3)O2)n1`, the cytotoxicity at 10 µM is -172%. `O=C(c1ccc(S(=O)(=O)N2CCSCC2)cc1)N1CCCCCC1`: the cytotoxicity at 10 µM is 13.9%. The same measure for `COc1cc(F)ccc1C(C(=O)O)N1CCN(C2CCCCC2)CC1` (configuration not stated): -8.93%; for `CC(C(=O)NCc1ccco1)N1CCN(Cc2nccn2C)CC1` (configuration not stated): 7.73%; for `COC(=O)[C@H]1CN(S(C)(=O)=O)CCN1S(C)(=O)=O`: -1.37%. Consider `Cc1nc2ccc(C(=O)N3C[C@@H](O)[C@H](N4CCN(C)CC4)C3)cc2[nH]1`, for which the cytotoxicity at 10 µM is -27.5%. In the case of `O=C(NCCc1cccs1)[C@]12COC[C@H]1CN(c1ncccn1)C2` it was -109%; in that of `CCc1ccc(C(=O)NC2CCN(c3cnn(C)c3)C2=O)o1` (configuration not stated), -6.13%; in that of `COC(=O)CN1CCN(c2nc3c(s2)c(C)nn3C)C(C)C1=O` (configuration not stated), 3.27%.

As to `CC(C)N1CCOC[C@H]1c1nc(C(C)(C)C)c[nH]1`, the cytotoxicity at 10 µM was -1.99%. In the case of `c1ccc(OCCCN2CCN(c3ccc4nncn4n3)CC2)cc1`, the cytotoxicity at 10 µM was -0.421%.

As for `CCCOC1CCCN(Cc2nc(-c3ccc(F)cc3F)oc2C)C1` (configuration not stated), the cytotoxicity at 10 µM is -51.1%. As to `CC1COCCN1C(=O)Nc1cnc2c(cnn2C(C)C)c1` (configuration not stated), the cytotoxicity at 10 µM was -2.21%. For the molecule `CN(CCCn1cnc2c(N)ncnc21)Cc1ccccc1`, the cytotoxicity at 10 µM was -4.87%.

On to `O=C(CCOc1ccc(Br)cc1)N1CCN(c2cnccn2)CC1`, for which the cytotoxicity at 10 µM was 0.207%. `CN1CCN(C(=O)CCCc2ccccc2)CC(O)(Cn2cccn2)C1` (configuration not stated): the cytotoxicity at 10 µM is -1.93%.

Turning to `c1cc(CCn2ccc(NC3CCSCC3)n2)ccn1`, the cytotoxicity at 10 µM was found to be 5.55%. `O=C(NC1CCC1)[C@H]1C[C@@H]2[C@@H](C1)OCCN2CC1CC1`: the cytotoxicity at 10 µM was -2.17%. With `CC(=O)N(C)c1nc(Cn2nnnc2C(C)C)cs1`, the cytotoxicity at 10 µM is -2.01%. As for `O=C(c1ccc(CN2CCCCC2)cc1)N1Cc2cnn(CCO)c2C1`, the cytotoxicity at 10 µM is 12.6%. `COc1ccc2c(c1)CCCN(C(C)C(=O)NC(C)C)C2` (configuration not stated): the cytotoxicity at 10 µM turned out to be 9.56%. With `CCN1C[C@@H]2[C@@H](OC)CCN(S(=O)(=O)c3ccccc3F)[C@@H]2C1`, the cytotoxicity at 10 µM was -0.902%.

`CC1(C)CC1(C(=O)N1CC(c2cccnc2)C1)c1ccc(F)cc1` (configuration not stated): the cytotoxicity at 10 µM was -9.41%. Turning to `O=C(Cn1ccc(=O)[nH]c1=O)Nc1ccccc1F`, the cytotoxicity at 10 µM is -0.691%. `Cc1nc(CN2CCCCC2Cn2cccn2)nc2ccccc12` (configuration not stated): the cytotoxicity at 10 µM was -41.5%. For the molecule `Cc1cnn(CC2CN(Cc3nc4ccccc4c(=O)[nH]3)CCO2)c1` (configuration not stated), the cytotoxicity at 10 µM is -7.62%. As for `O=C(NCCSC1CCCC1)c1cc(Cl)ccn1`, the cytotoxicity at 10 µM is -15.5%. On to `CN1C(=O)C(c2cccnc2)CC12CCN(CCO)CC2` (configuration not stated), for which the cytotoxicity at 10 µM was determined as 3.55%.

For `CNC(=O)NC(=O)CN1CCCC(Cc2ccccc2OC)C1` (configuration not stated), the cytotoxicity at 10 µM worked out at 4.95%. In the case of `COCc1cn(CC2CCN(Cc3c(C)[nH]c4ccccc34)CC2)nn1` it was -5.36%; in that of `COC(=O)N1CC(C)=C(C)CN1C(=O)Nc1ccc(Cl)c(Cl)c1`, -1.53%; in that of `CNc1cncc(C2CCCN2Cc2ccnc(C)n2)n1` (configuration not stated), -11.4%. For `Cc1nc(CN2CCN(C)C(=O)C23CCN(CC2CCCC2)CC3)cs1`, the cytotoxicity at 10 µM amounted to 11%. In the case of `COC(=O)c1ccc(N2CCN(C(=O)c3ccc(O)nc3)C(C)C2)cc1` (configuration not stated) it was -4.5%; in that of `CC(=O)N1CCn2c(C(=O)N(C)C)cnc2C1`, 1.54%. With `Cn1cc(C2=CCN(CCC(=O)NCc3ccc(Cl)cc3)CC2)cn1`, the cytotoxicity at 10 µM is -1.77%. The same measure for `CC1=Nc2c(c(=O)[nH]n2C2CCCC2)C(c2ccc(C(=O)O)cc2)S1` (configuration not stated): -10.4%; for `c1ccc(CCCn2ccnc2-c2cn(C3CCNCC3)nn2)nc1`: -1.86%.

On to `Cn1ccnc1SCCNC(=O)CC1CCc2ccccc21` (configuration not stated), for which the cytotoxicity at 10 µM is -3.05%. The same measure for `O=C(NCC1CC1)C1CCC2(CCN(C(=O)c3cccs3)CC2)O1` (configuration not stated): -0.979%. On to `CCOC(=O)CN1CCC2(CC1)CC(=O)c1ccc(OC)cc1O2`, for which the cytotoxicity at 10 µM came out at 6.2%. In the case of `OC(CN1CCCCCCC1)c1ccc(F)cc1` (configuration not stated), the cytotoxicity at 10 µM is -10.4%. For `CCCn1ncc2c(C(=O)Nc3n[nH]c(SC)n3)cc(C3CC3)nc21`, the cytotoxicity at 10 µM was determined as 1.52%. Regarding `CCN1CCn2c(C)cnc2C12CCN(C(=O)Cc1ccccc1)CC2`, the cytotoxicity at 10 µM was found to be 4.59%. For `CC(Nc1nc2c(cnn2C)c(=O)[nH]1)c1ccc(F)cc1` (configuration not stated), the cytotoxicity at 10 µM was 16.6%. As for `NC(=O)c1cnn2c1NCC(CNCCCOc1ccccc1F)C2` (configuration not stated), the cytotoxicity at 10 µM was -5.56%. As for `Cc1nc(CN(C)C(=O)CNC(=O)c2ccc(C#N)cc2)cs1`, the cytotoxicity at 10 µM turned out to be 12.5%. For the molecule `COCC(=O)Nc1ccc(Oc2ccsc2C(=O)O)cc1`, the cytotoxicity at 10 µM was determined as 8.12%.

Take `Cc1cc(C(=O)N2CCN(c3nc4c(F)cccc4s3)CC2)no1`: the cytotoxicity at 10 µM is -3.64%. In the case of `CN(CCn1nc2ccccn2c1=O)CC(=O)N1CCCC1` it was 7.08%.

`Cc1nnn2c1COCC(CNCc1nccs1)C2` (configuration not stated): the cytotoxicity at 10 µM is -109%.
